Lmaj promast = inhibitors of Leishmania major promastigote growth | Leishmania major promastigotes, resazurin fluorescence viability | inhibition, % at 10 µM | hit rate 9% among 200,000; in the data active means inhibition above about 50%;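 further: promastigotes grown with compound for 44 hours at 28 °C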
Calb FLC = affects C. albicans growth with fluconazole. C. albicans CaCi-2 + fluconazole, Alamar Blue growth, 48 h. growth inhibition, % (test concentration not listed). hit rate 0.57% among 300,000. AID 1979;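 active means growth inhibition above about 58% in most replicates, limit read from the data, passing the limit was not always enough; inconclusive means exactly half the replicates above a set limit; inactive means most replicates below a set limit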;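 further: all wells also contain fluconazole at 8 µg/ml as a sub-toxic cotreatment; 0% = median of DMSO wells and 100% = median of geldanamycin control wells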
T cruzi repl = T. cruzi replication inhibition | inhibition, % (concentration not given with the values) | T. cruzi beta-gal in NIH3T3, luminescence, 90 h | hit rate 1.4% among 300,000 | AID 1885;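 active means mean inhibition across valid replicates above about 55%, limit read from the data; inconclusive means mean below that limit but half or more replicates reach it; inactive means mean below it, under half of replicates reach it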;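 further: signal also drops with host cell toxicity which is not excluded here; 0% = plate median of DMSO wells and 100% = zero luminescence signal; higher percent means less beta-gal luminescence so fewer parasites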
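System: mouse NIH/3T3 fibroblasts infected with β-gal-expressing T. cruzi Tulahuen C4 / Input: NIH/3T3 cells, 5,000 per well / Buffer or medium: Low-serum DMEM with 2% FBS / Probe or stimulus: 5000 reporter trypomastigotes per well / Schedule: ≥90 h infection period, 3 h prior cell attachment / Measured by: GalScreen luminescence, 60 min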
NALP3 yeast inh = inhibitors of NALP3 inflammasome in yeast; hit rate 0.39% among 330,000; AID 2825; Yeast reconstituted NLRP3/ASC/caspase-1, beta-gal luminescence, 24 h; inhibition, % at 10 µM;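 active means inhibition of 50% or more; inactive means inhibition below 50%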;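 further: plate controls were induced DMSO wells for no effect and uninduced yeast grown without galactose for full effect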
PolyA inh = inhibitors of polyadenylation in S. cerevisiae. activity score, % at 12 µM. S. cerevisiae SKY197-pL101 polyadenylation reporter, beta-gal luminescence; efflux-impaired pdr1/pdr3 knockout yeast; score 100 = 6 SD above DMSO. hit rate 0.02% among 300,000. AID 1875;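 active means lowest replicate activity score at least 50, where 100 means six control SD above control mean; inconclusive means lowest score under 50 but half or more replicates reach 50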;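 further: yeast exposed to compound for 9 h at 30 °C; higher score means more reporter readthrough which indicates perturbed polyadenylation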
NALP1 yeast inh = NALP1 inhibition; S. cerevisiae NALP1/ASC/caspase-1 growth, X-gal OD620, 72 h; inhibition, % at 10 µM; hit rate 0.61% among 280,000; AID 2071; in the data active means inhibition mostly above about 24%, no sharp cut-off; inactive means mostly below about 32%
L major 1uM = L. major promastigote growth inhibition, 1 uM repeat; inhibition, % at 1 µM; resazurin fluorescence, 48 h; shares compounds with Lmaj promast; hit rate 13% among 1,100;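 active means inhibition above about 50% in both repeat tests, limit read from the data; inconclusive means one repeat under the set limit, the other over it; inactive means both repeats under the set limit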
Numbers without * were called inactive; ? = inconclusive; / = no result given. This is one part of a sample in which hits are shown more often than they occur.

SMILES	Lmaj promast	Calb FLC	T cruzi repl	NALP3 yeast inh	PolyA inh	NALP1 yeast inh	L major 1uM
Cc1ccc(N2CC(C)Cn3c2nc2c3c(=O)n(CC(=O)OCc3ccccc3)c(=O)n2C)cc1C (stereo unspecified)	59.2*	38.6	47.4	1.3	-10.3	/	14.9
Cc1nn(-c2nc3ccccc3[nH]2)c(N)c1-c1ccc(Cl)cc1	64.5*	32.0	/	14.5	-60.0	1.6	74.1*
O=c1c(C=NCCN2CCNCC2)c(-c2ccccc2)[nH]n1-c1ccc([N+](=O)[O-])cc1	100.5*	18.3	-8.9	24.3	-15.0	0.4	27.7
N=C(N)c1ccc(OCCCCCOc2ccc(C(=N)N)cc2)cc1	100.4*	/	15.3	34.3	-12.0	20.5	100.4*
CN(c1ccccc1)S(=O)(=O)c1cccc(C(=O)OCC(=O)NCCCN2CCCC2=O)c1	-2.5	-10.7	-1.0	-11.0	-3.6	14.5	/
O=S(=O)(NCCC1=CCCCC1)c1ccccc1Cl	/	/	/	22.6	/	/	/
CCOC(=O)c1c(NC(=O)c2ccc(S(=O)(=O)N3CCOCC3)cc2)sc2c1CCN(C)C2	68.3*	-25.8	/	16.6	-2.3	1.4	-15.7
COC(=O)COc1ccc(S(=O)(=O)Nc2ccc(NC(C)=O)cc2)cc1C	-4.3	-9.2	3.6	-10.5	-0.8	25.6	/
Cc1cc(C)n(S(=O)(=O)/C=C/c2ccccc2)n1	97.8*	-19.4	-1.5	18.0	-5.0	/	-1.6
O=c1c(Cl)nc2cc(Cl)ccc2n1CCNc1ncc(C(F)(F)F)cc1Cl	100.7*	-1.2	17.2	24.0	-25.1	-5.6	100.9*
O=[N+]([O-])c1ccc(N/N=C/c2c[nH]c3ccccc23)cc1	98.4*	-15.4	4.8	32.8	-15.6	1.1	-17.9
COc1ccc(C(=O)CCN2CCN(c3ccccc3F)CC2)cc1	79.1*	-1.1	63.2*	13.7	8.8	14.5	1.2
O=[N+]([O-])CC(c1ccc(F)cc1)c1c[nH]c2ccccc12 (stereo unspecified)	/	-1.3	-5.1	-7.6	-31.9	-1.0	/
O=C(NCC(=O)N1CCN(c2ccccc2)CC1)c1ccco1	/	-4.8	-17.7	1.4	-1.0	7.1	/
Cc1ccc(NC(=S)N(CCN(C)C)C(C)c2ccco2)cc1C (stereo unspecified)	46.1	-2.8	-14.5	3.3	8.7	-1.2	/
O=C(C1CC(=O)N(C2CCCC2)C1)N1CCN(c2ccccc2F)CC1 (stereo unspecified)	-3.4	12.7	-4.5	2.7	-16.4	3.5	/
O=C(/C=C/c1ccc(O)c([N+](=O)[O-])c1)c1ccc2ccccc2c1	/	8.0	5.0	13.1	1.5	11.3	/
Oc1ccc2[nH]ccc2c1	87.1*	13.7	-9.2	21.9	-4.5	15.1	-10.2
O=C(Nc1ccc(NC(=O)c2ccc(Cl)c(S(=O)(=O)N3CCOCC3)c2)cc1)c1ccccc1	/	-3.3	-8.2	-1.0	-13.3	17.6	/
COc1ccc(/C=N/NC(=O)c2cccc([N+](=O)[O-])c2)cc1OS(=O)(=O)c1ccc(C)cc1	87.5*	?	-6.5	6.7	-15.2	7.2	-22.5
CN(C)/C=C/C(=O)c1ccn(S(=O)(=O)c2ccccc2)c1	/	-3.3	2.7	5.3	14.4	1.2	/
Cc1ccc(CN2CCN(/N=C/c3ccc(C(F)(F)F)cc3)CC2)cc1	37.4	-4.7	-1.4	30.2	8.2	36.6	/
COc1ccc(Nc2cc(C)nc3ccc(OC)cc23)cc1	/	17.8	31.0	11.1	6.9	26.7	/
Cn1c(SCC(=O)NC(C)(C)C)nnc1-c1cnccn1	-3.1	-5.6	0.4	11.8	4.1	24.7	/
CC(C)(C)n1nnnc1CN(Cc1cccnc1)Cc1ccccc1Cl	75.0*	4.4	30.9	-7.5	-4.2	18.4	2.6
SMILES	Lmaj promast	Calb FLC	T cruzi repl	NALP3 yeast inh	PolyA inh	NALP1 yeast inh	L major 1uM
O=C(Cn1c(=O)n2ncnc2c2c3c(sc21)CCCC3)c1ccccc1	74.4*	28.5	17.1	6.6	12.3	-6.2	-9.7
CCN1CCN(c2nc(-c3ccccc3)nc3ccccc23)CC1	16.0	-5.7	-2.2	41.4	7.4	32.8	/
Cc1cccc(C(=O)N[C@H](C(=O)Nc2cc(S(=O)(=O)N3CCCCC3)ccc2C)C(C)C)c1	-1.2	16.7	-14.8	3.9	-1.2	16.3	/
CCCNC(C)C(=O)Nc1c(C)csc1C(=O)OC (stereo unspecified)	/	/	/	-0.3	/	/	/
Cc1ccc(C[n+]2cccc(-c3ccccc3)c2)c(C)c1	91.4*	13.3	72.1*	11.8	-8.2	15.3	3.1
Cn1ccnc1SCc1cn2cc(Br)ccc2n1	82.5*	3.2	-16.9	14.0	-6.2	13.0	-0.8
CCOc1ccc(C)cc1S(=O)(=O)n1ccnc1	5.4	5.8	-19.8	29.6	10.3	-15.8	/
C=C(C)c1cccc(C(C)(C)NC(=O)N(C)C2CCN(C)CC2)c1	97.7*	-0.3	46.5	7.1	32.4	6.5	2.4
C=CCc1ccc(OC(=O)NC2CCCCC2)c(OC)c1	/	-12.8	-6.2	11.7	3.4	13.4	/
FC(F)(F)c1ccc2c(c1)C1C=CCC1C(c1ccncc1)N2 (stereo unspecified)	87.7*	23.5	19.5	/	-5.8	5.2	-6.8
O=C1c2ccccc2-c2onc3ccc(Oc4ccccc4)c1c23	100.3*	-7.8	49.3	41.4	-39.1	-4.5	-13.3
CC(=O)c1ccc(N2CCN(S(=O)(=O)c3ccc(-c4cnc(C5CC5)o4)cc3)CC2)cc1	/	6.7	-29.9	43.7	-6.2	20.9	/
CN1CCN(CC(O)COc2ccc(C(=O)O)cc2)CC1 (stereo unspecified)	/	-5.7	1.9	25.6	?	-1.0	/
CCOC(=O)c1cnc2c(ccc3ccccc32)c1NCCO	40.6	48.9	38.4	29.6	-9.6	-93.8	/
Cc1cc(C)cc(C(=O)N(NC(=O)Nc2ccc(Cl)cc2)C(C)(C)C)c1	97.5*	-3.6	17.7	-3.9	25.7	26.8	-10.6
COc1ccccc1CC(=O)NCCN1CCCCC1	/	-6.2	-0.5	18.7	?	0.4	/
Cc1noc(C)c1C(=O)OC(C)C(=O)Nc1ccc(S(=O)(=O)NC(C)C)cc1 (stereo unspecified)	-4.5	0.1	6.6	15.6	13.2	24.3	/
S=C(Nc1ccccc1)N1CCCCCC1	-6.5	-3.0	-2.8	1.8	-11.8	17.9	/
CCCCCCCNC1=CC(=O)CC(c2ccccc2)C1 (stereo unspecified)	99.5*	-32.0	18.7	18.4	9.0	9.2	-17.7

High-throughput results deposited in PubChem BioAssay by several laboratories.
